Among the data in ChEMBL document CHEMBL5543089, “Discovery of a novel, highly potent EZH2 PROTAC degrader for targeting non-canonical oncogenic functions of EZH2” (Eur J Med Chem, 2024) are Activity and IC50 values, retold here.

Calls of active or inactive are those of the source. The rule behind the calls is not given here.

The target in test [1] is T1, von Hippel-Lindau disease tumor suppressor/Histone-lysine N-methyltransferase EZH2 (Homo sapiens, UniProt Q15910+P40337). The test can be described thus: PROTAC activity at VHL/EZH2 degradation in hMLLr AML cell line EOL1 cells assessed as protein degradation at 0.1 to 1 uM measured after 24 hrs by Western blot analysis. It is filed as cell-based. The following applies: dose 0.1-1 µM. The essentials:
(§1)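 Cells were seeded at 0.5–2 million per well and treated for 24 h, or for the stated times at 300 nM in the time course. Lysis was in RIPA with protease inhibitors; ~10 μg protein was run on SDS-PAGE and blotted to PVDF. Detection used fluorescent immunoblotting for EZH2, EED and SUZ12, with β-actin as loading control. Blots are representative of two biological experiments.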
(In general: In western blotting, separated proteins are transferred to a membrane and probed.)

The test system of test [2] is MV4-11. As to the kind of experiment: Anti-proliferative activity against human MV4-11 cells assessed as cell viability measured after 5 days incubation by CCK-8 assay. The class given is functional, cell-based. The conditions noted are these: MV4-11, 120 h. The essentials:
(§2)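 Cells plated at 3,000–10,000 per well and exposed to serial dilutions for 5 days at 37 °C. CCK-8 (1x) was added for 2–4 h, with absorbance read at 450 nm against a 690 nm reference. IC50 was taken from curve fits. Leukemia lines were grown in RPMI-1640, K562 in IMDM and MDA-MB-468 in DMEM, all with 10 % FBS. Values are means ± SD of two biological experiments (three for BT549 and MDA-MB-468).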
In general terms: Formazan colour is commonly taken as a measure of viable cells.

The subject of test [3] is RS4-11. The test can be described thus: Anti-proliferative activity against human RS4-11 cells assessed as cell viability measured after 5 days incubation by CCK-8 assay. The class given is functional, cell-based. The conditions noted are these: RS4-11, 120 h. The method in brief:
as §2

For test [4], the system named is EOL1. The test can be described thus: Anti-proliferative activity against human EOL1 cells assessed as cell viability measured after 5 days incubation by CCK-8 assay. The conditions noted are these: EOL1, 120 h. It is filed as functional, cell-based. The method in brief:
as §2

Test [5] has as its target T1, von Hippel-Lindau disease tumor suppressor/Histone-lysine N-methyltransferase EZH2. As to the kind of experiment: PROTAC activity at VHL/EZH2 degradation in hMLLr AML cell line EOL1 cells assessed as protein degradation at 1 uM measured after 24 hrs by Western blot analysis. It is filed as cell-based. The method in brief: as §1
The target is the same in test [6]. As to the kind of experiment: PROTAC activity at VHL/EZH2 degradation in hMLLr AML cell line EOL1 cells assessed as protein degradation at 0.1 uM measured after 24 hrs by Western blot analysis. The class given is cell-based. The essentials:
as §1

The test system of test [7] is MDA-MB-468. The test can be described thus: Anti-proliferative activity against human MDA-MB-468 cells assessed as cell growth inhibition measured after 5 days incubation by CCK-8 assay. The class given is functional, cell-based. The following applies: MDA-MB-468, 120 h. The method in brief: as §2
For test [8], the system named is BT-549. The test can be described thus: Anti-proliferative activity against human BT-549 cells assessed as cell growth inhibition measured after 5 days incubation by CCK-8 assay. It is filed as functional, cell-based. The conditions noted are these: BT-549, 120 h. The essentials:
as §2

T1 sequence (P40337 whole entry, looked up): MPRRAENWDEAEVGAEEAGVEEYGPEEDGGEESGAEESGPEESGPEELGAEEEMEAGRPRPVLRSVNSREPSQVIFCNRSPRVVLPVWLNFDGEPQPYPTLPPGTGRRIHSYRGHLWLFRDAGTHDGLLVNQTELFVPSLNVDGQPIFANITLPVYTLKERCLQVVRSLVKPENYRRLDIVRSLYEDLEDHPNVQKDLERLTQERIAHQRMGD
T1 sequence (Q15910 whole entry, looked up): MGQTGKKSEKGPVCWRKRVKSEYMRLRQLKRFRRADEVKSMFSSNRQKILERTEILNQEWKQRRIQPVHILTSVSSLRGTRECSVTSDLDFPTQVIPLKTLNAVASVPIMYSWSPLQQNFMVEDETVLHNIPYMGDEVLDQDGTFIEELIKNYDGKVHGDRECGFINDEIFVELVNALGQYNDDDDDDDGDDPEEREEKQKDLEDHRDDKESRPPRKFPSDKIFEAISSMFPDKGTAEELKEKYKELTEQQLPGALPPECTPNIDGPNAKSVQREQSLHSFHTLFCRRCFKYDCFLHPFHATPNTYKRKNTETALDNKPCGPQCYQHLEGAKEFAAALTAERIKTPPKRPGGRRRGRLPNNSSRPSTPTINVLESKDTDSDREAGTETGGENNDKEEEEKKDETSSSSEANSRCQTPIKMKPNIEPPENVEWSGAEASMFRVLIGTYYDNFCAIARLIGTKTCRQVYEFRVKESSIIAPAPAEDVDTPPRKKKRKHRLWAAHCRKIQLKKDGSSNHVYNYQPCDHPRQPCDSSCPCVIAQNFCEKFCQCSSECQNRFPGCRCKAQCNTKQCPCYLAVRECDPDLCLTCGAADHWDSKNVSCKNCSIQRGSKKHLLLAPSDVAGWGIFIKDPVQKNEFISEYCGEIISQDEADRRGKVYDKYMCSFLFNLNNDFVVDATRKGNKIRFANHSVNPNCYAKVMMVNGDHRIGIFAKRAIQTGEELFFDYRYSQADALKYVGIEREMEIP

Turning to `CCN(c1cc(-c2ccc(CN3CCN(CCC(=O)NCCCCCCCC(=O)N[C@H](C(=O)N4C[C@H](O)C[C@H]4C(=O)NCc4ccc(-c5scnc5C)cc4)C(C)(C)C)CC3)cc2)cc(C(=O)NCc2c(C)cc(C)[nH]c2=O)c1C)C1CCOCC1`, the result in test [1] was Active.

Consider `CCN(c1cc(-c2ccc(CN3CCN(CCC(=O)NCCCCC(=O)N[C@H](C(=O)N4C[C@H](O)C[C@H]4C(=O)NCc4ccc(-c5scnc5C)cc4)C(C)(C)C)CC3)cc2)cc(C(=O)NCc2c(C)cc(C)[nH]c2=O)c1C)C1CCOCC1`, for which the outcome in test [1] was inactive.

As to `CCN(c1cc(-c2ccc(CN3CCN(CCC(=O)NCCCCCCC(=O)N[C@H](C(=O)N4C[C@H](O)C[C@H]4C(=O)NCc4ccc(-c5scnc5C)cc4)C(C)(C)C)CC3)cc2)cc(C(=O)NCc2c(C)cc(C)[nH]c2=O)c1C)C1CCOCC1`, in test [1], the result was inactive.

Take `CCN(c1cc(-c2ccc(CN3CCN(CCC(=O)NCCCCCCCCC(=O)N[C@H](C(=O)N4C[C@H](O)C[C@H]4C(=O)NCc4ccc(-c5scnc5C)cc4)C(C)(C)C)CC3)cc2)cc(C(=O)NCc2c(C)cc(C)[nH]c2=O)c1C)C1CCOCC1`: in test [1], the result was Active.

For `CCN(c1cc(-c2ccc(CN3CCN(CCCCCCCOc4cccc5c4C(=O)N(C4CCC(=O)NC4=O)C5=O)CC3)cc2)cc(C(=O)NCc2c(C)cc(C)[nH]c2=O)c1C)C1CCOCC1` (stereo unspecified), the 50% inhibitory concentration (IC50) – broadly, the concentration at which inhibition is half-maximal – in test [2] is 5500 nM; in test [3], 5000 nM; in test [4] it was 3700 nM.

As for `CCN(c1cc(-c2ccc(CN3CCN(CCC(=O)NCCCCCCCCCC(=O)N[C@H](C(=O)N4C[C@H](O)C[C@H]4C(=O)NCc4ccc(-c5scnc5C)cc4)C(C)(C)C)CC3)cc2)cc(C(=O)NCc2c(C)cc(C)[nH]c2=O)c1C)C1CCOCC1`, in test [5], the outcome was Active. In test [6], the Activity came out at 100%.

For `CCN(c1cc(-c2ccc(CN3CCN(CCC(=O)NCCCCCC(=O)N[C@H](C(=O)N4C[C@H](O)C[C@H]4C(=O)NCc4ccc(-c5scnc5C)cc4)C(C)(C)C)CC3)cc2)cc(C(=O)NCc2c(C)cc(C)[nH]c2=O)c1C)C1CCOCC1`, the outcome in test [1] was inactive.

Regarding `CCN(c1cc(-c2ccc(OCCCOCC(=O)N[C@H](C(=O)N3C[C@H](O)C[C@H]3C(=O)NCc3ccc(-c4scnc4C)cc3)C(C)(C)C)cc2)cc(C(=O)NCc2c(C)cc(C)[nH]c2=O)c1C)C1CCOCC1`, the IC50 in test [2] is greater than 10000 nM; in test [3] it was 4070 nM; in test [4], 5400 nM.

Consider `CCN(c1cc(-c2ccc(CN3CCOCC3)cc2)cc(C(=O)NCc2c(C)cc(C)[nH]c2=O)c1C)C1CCOCC1` [TAZEMETOSTAT], for which the IC50 in test [7] was greater than 2500 nM; in test [8] it was greater than 10000 nM.

Regarding `Cc1cc(C)c(CNC(=O)c2cc(-c3ccc(N4CCN(CCCCCCCCCc5cn(CCOCCOCCOCCOCCOCCOCCNc6cccc7c6C(=O)N(C6CCC(=O)NC6=O)C7=O)nn5)CC4)nc3)cc3c2cnn3C(C)C)c(=O)[nH]1` (stereo unspecified), the results for the IC50 in test [2], in test [3] and in test [4] were 460 nM, 650 nM and 1000 nM, respectively.

In the case of `CCN(c1cc(-c2ccc(CN3CCN(C(=O)CCCCCCCC(=O)N[C@H](C(=O)N4C[C@H](O)C[C@H]4C(=O)NCc4ccc(-c5scnc5C)cc4)C(C)(C)C)CC3)cc2)cc(C(=O)NCc2c(C)cc(C)[nH]c2=O)c1C)C1CCOCC1`, the figures for the IC50 in test [2], in test [3] and in test [4] were 1000 nM, 1400 nM and 420 nM, respectively.
